{"source": "ChEMBL document CHEMBL4024753", "about": "“Lipoyl-Homotaurine Derivative (ADM_12) Reverts Oxaliplatin-Induced Neuropathy and Reduces Cancer Cells Malignancy by Inhibiting Carbonic Anhydrase IX (CAIX)” (J Med Chem, 2017)", "key": {"[1]": {"assay": "Antioxidant activity of compound assessed as reduction in ipoxanthine/xanthine oxidase-induced superoxide anion level after 30 mins by nitro blue tetrazolium-based spectrophotometric assay", "type": "functional", "procedure,_shortened": "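Cell-free test with superoxide generated by a hypoxanthine–xanthine oxidase system. Nitro blue tetrazolium […] read after 30 min without or with increasing compound concentrations (up to 1000 μM).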"}, "Astrocyte": {"tested_on": "Astrocyte", "assay": "Antioxidant activity in Sprague-Dawley rat primary cortical astrocytes assessed as inhibition of OXA-induced superoxide radical anion at 100 uM after 4 hrs by cytochrome C assay relative to control", "type": "functional", "procedure,_shortened": "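Primary rat cortical astrocytes (5 × 10^5 cells/well) exposed to 100 μM oxaliplatin for 4 h, with or without co-incubated compound. Superoxide measured by cytochrome C assay. Absorbance in the presence of SOD subtracted as nonspecific. Mean ± SEM of three experiments versus untreated culture.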"}, "Rattus norvegicus": {"tested_on": "Rattus norvegicus", "assay": "Antihyperalgesic activity in OXA-induced neuropathic pain Sprague-Dawley rat model assessed as reduction in response to noxious mechanical stimulus at 30 mg/kg, po after 15 to 75 mins on day 21 post induction", "type": "functional, organism-based", "procedure,_shortened": "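Male Sprague-Dawley rats (200-250 g) given oxaliplatin 2.4 mg kg−1 ip daily in 0.5% glucose solution. On day 21, single po dose of test agent in 1% CMC vehicle. Paw-pressure test (noxious mechanical stimulus, weight tolerated) repeated over time after dosing. 12 rats per group from two experimental sets, mean ± SEM.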"}, "Carbonic anhydrase 9 [2]": {"target": "T1, Carbonic anhydrase 9 (Homo sapiens, UniProt Q16790)", "assay": "Inhibition of human carbonic anhydrase 9 incubated for 15 mins prior to testing by stopped flow CO2 hydrase assay"}, "Carbonic anhydrase 12": {"target": "Carbonic anhydrase 12 (Homo sapiens, UniProt O43570)", "sequence (O43570 whole entry)": "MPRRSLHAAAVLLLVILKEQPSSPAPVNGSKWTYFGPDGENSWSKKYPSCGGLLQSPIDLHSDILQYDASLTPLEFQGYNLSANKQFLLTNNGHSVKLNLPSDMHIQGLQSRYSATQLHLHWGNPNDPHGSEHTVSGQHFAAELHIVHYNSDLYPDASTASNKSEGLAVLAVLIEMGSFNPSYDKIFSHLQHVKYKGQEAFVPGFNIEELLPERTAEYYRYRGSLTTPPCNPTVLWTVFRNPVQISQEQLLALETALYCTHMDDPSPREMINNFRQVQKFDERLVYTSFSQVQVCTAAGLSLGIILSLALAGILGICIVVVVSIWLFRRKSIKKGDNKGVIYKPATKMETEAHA", "assay": "Inhibition of human carbonic anhydrase 12 incubated for 15 mins prior to testing by stopped flow CO2 hydrase assay"}, "HT-29 [3]": {"tested_on": "HT-29", "assay": "Cytotoxicity against human HT-29 cells assessed as mortality at 1 to 300 uM after 24 hrs by MTT assay relative to control", "type": "functional", "procedure,_shortened": "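Human colon cancer HT-29 cells incubated with increasing concentrations (1−300 μM) for 24 h; viability read by MTT test and expressed as % of viable cells relative to untreated control.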"}, "HT-29 [4]": {"tested_on": "HT-29", "assay": "Synergistic antiproliferative activity against human HT-29 cells assessed as cell viability at 100 uM after 24 hrs in presence of 1 uM oxaliplatin by MTT assay relative to control", "type": "functional", "procedure,_shortened": "(§1)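 HT-29 cells co-treated 24 h with compound at 100 μM plus oxaliplatin (1, 10, 30, 100 or 300 μM). Viability by MTT as % viable cells versus untreated control. Compared to control and to compound alone.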"}, "HT-29 [5]": {"tested_on": "HT-29", "assay": "Synergistic antiproliferative activity against human HT-29 cells assessed as cell viability at 100 uM after 24 hrs in presence of 10 uM oxaliplatin by MTT assay relative to control", "type": "functional", "procedure,_shortened": "as §1"}, "HT-29 [6]": {"tested_on": "HT-29", "assay": "Synergistic antiproliferative activity against human HT-29 cells assessed as cell viability at 100 uM after 24 hrs in presence of 30 uM oxaliplatin by MTT assay relative to control", "type": "functional", "procedure,_shortened": "as §1"}, "HT-29 [7]": {"tested_on": "HT-29", "assay": "Synergistic antiproliferative activity against human HT-29 cells assessed as cell viability at 100 uM after 24 hrs in presence of 100 uM oxaliplatin by MTT assay relative to control", "type": "functional", "settings": "HT-29, 24 h, read-out: Activity", "procedure,_shortened": "as §1"}, "HT-29 [8]": {"tested_on": "HT-29", "assay": "Synergistic antiproliferative activity against human HT-29 cells assessed as cell viability at 100 uM after 24 hrs in presence of 300 uM oxaliplatin by MTT assay relative to control", "type": "functional", "procedure,_shortened": "as §1"}, "HT-29 [9]": {"tested_on": "HT-29", "assay": "Antiproliferative activity against human HT-29 cells assessed as cell viability at 100 uM after 24 hrs by MTT assay relative to control", "type": "functional", "settings": "HT-29, 24 h, read-out: Activity", "procedure,_shortened": "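HT-29 human colon cancer cells incubated 24 h with compound (range 1−300 μM). Viability by MTT, expressed as % viable cells relative to untreated control.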"}, "[10]": {"target": "Transient receptor potential cation channel subfamily A member 1 (Homo sapiens) (UniProt O75762)", "sequence (O75762 whole entry)": "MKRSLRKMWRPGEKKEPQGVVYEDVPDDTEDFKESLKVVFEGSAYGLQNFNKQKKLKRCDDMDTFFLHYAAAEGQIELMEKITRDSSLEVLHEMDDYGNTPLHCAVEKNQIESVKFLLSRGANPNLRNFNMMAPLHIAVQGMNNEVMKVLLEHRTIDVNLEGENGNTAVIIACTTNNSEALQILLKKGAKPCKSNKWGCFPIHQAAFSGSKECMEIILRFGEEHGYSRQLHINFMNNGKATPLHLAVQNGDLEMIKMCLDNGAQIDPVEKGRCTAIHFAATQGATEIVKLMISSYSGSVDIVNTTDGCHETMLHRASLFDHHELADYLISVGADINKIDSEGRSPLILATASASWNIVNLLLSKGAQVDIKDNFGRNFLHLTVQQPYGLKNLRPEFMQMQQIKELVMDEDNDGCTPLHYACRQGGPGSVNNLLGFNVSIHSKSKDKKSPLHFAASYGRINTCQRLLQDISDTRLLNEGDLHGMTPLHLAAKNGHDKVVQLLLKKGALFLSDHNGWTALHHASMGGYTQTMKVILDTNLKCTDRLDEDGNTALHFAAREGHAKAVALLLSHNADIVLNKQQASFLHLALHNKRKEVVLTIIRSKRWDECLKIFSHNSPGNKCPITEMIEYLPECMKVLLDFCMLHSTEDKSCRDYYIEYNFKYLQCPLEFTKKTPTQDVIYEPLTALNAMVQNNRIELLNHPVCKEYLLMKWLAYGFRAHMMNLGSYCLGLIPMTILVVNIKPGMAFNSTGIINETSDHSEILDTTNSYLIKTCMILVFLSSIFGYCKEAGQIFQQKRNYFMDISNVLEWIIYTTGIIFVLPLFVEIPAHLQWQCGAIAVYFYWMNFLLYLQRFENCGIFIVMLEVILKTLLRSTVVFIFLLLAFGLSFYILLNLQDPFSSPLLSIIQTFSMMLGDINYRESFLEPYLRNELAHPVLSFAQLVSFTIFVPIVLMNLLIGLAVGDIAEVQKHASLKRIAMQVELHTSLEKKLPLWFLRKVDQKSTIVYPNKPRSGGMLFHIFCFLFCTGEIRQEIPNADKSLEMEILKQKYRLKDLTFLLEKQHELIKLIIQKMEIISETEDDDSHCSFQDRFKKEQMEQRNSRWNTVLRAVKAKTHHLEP", "assay": "Inhibition of oxaliplatin activated TRPA1 (unknown origin) expressed in CHO cells assessed as reduction in channel evoked current at 30 uM by Patch-clamp method", "type": "cell-based", "procedure,_shortened": "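CHO cells transiently transfected with wild-type TRPA1, EGFP as transfection marker. Whole-cell patch clamp 48−72 h after transfection. Voltage ramps read at +50 and −50 mV. Currents evoked by 50 μM oxaliplatin, then compound applied. n = 5 cells, unpaired Student's t test.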"}, "[11]": {"target": "Macrophage metalloelastase (Homo sapiens, UniProt P39900)", "sequence (P39900 whole entry, the tested form may be a part)": "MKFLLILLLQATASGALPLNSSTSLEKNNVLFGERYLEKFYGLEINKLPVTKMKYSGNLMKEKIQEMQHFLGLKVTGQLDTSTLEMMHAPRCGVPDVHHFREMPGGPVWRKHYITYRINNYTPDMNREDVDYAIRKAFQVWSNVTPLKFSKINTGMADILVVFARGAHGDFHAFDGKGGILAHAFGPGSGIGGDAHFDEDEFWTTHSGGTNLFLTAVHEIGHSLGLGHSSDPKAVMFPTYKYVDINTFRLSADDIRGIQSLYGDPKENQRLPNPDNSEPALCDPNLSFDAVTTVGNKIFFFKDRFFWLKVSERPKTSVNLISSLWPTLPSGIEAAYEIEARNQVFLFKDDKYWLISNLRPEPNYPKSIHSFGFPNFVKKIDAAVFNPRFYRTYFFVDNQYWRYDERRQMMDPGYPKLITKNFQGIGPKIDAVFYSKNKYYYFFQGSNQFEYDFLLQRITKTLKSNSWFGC", "assay": "Binding affinity to human 15N-labeled MMP-12 catalytic domain (G106 to G263 residues) expressed in Escherichia coli BL21 Gold by 1H […] NMR method", "procedure,_shortened": "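2D 1H−15N HSQC spectra of the MMP-12 catalytic domain titrated with ligand (up to 3.3 mM). Kd derived by fitting chemical shift variations of residues.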"}, "Carbonic anhydrase 9 [12]": {"target": "T1, Carbonic anhydrase 9", "settings": "100 uM"}, "Carbonic anhydrase 9 [13]": {"target": "T1, Carbonic anhydrase 9", "settings": "100 uM", "remark": "listed apart in the source"}, "Carbonic anhydrase 9 [14]": {"target": "T1, Carbonic anhydrase 9", "settings": "100 uM", "remark": "listed apart in the source"}, "Carbonic anhydrase 9 [15]": {"target": "T1, Carbonic anhydrase 9", "settings": "100 uM", "remark": "listed apart in the source"}, "Carbonic anhydrase 9 [16]": {"target": "T1, Carbonic anhydrase 9", "settings": "100 uM", "remark": "listed apart in the source"}, "Carbonic anhydrase 9 [17]": {"target": "T1, Carbonic anhydrase 9", "settings": "100 uM", "remark": "listed apart in the source"}, "Carbonic anhydrase 9 [18]": {"target": "T1, Carbonic anhydrase 9", "settings": "100 uM", "remark": "listed apart in the source"}}, "note": "Activity calls are given as the source filed them. No cut-off for these calls is given here.", "data": [{"smiles": "O=C(CCCCC1CCSS1)NCCCCS(=O)(=O)O", "note": "(centres undefined)", "values": [{"measurement": "Activity", "setting": "[1]", "value": "Dose-dependent effect"}, {"measurement": "inhibition at 100 µM", "setting": "Astrocyte", "value": 75, "unit": "%"}, {"measurement": "Activity", "setting": "Rattus norvegicus", "value": "Active"}]}, {"smiles": "O=S(=O)(O)/C=C/c1cc(Br)ccc1O", "values": [{"measurement": "Ki", "setting": "Carbonic anhydrase 9 [2]", "value": 6.83, "unit": "µM"}, {"measurement": "Ki", "setting": "Carbonic anhydrase 12", "value": 4.51, "unit": "µM"}]}, {"smiles": "O=C(CCCCC1CCSS1)NCCCS(=O)(=O)[O-].[Na+]", "note": "(centres undefined)", "values": [{"measurement": "Ki", "setting": "Carbonic anhydrase 9 [2]", "value": 0.654, "unit": "µM"}, {"measurement": "Activity", "setting": "[1]", "value": "Dose-dependent effect"}, {"measurement": "inhibition at 100 µM", "setting": "Astrocyte", "value": 75, "unit": "%"}, {"measurement": "Activity", "setting": "Rattus norvegicus", "value": "Active"}, {"measurement": "mortality", "setting": "HT-29 [3]", "value": 20, "unit": "%"}, {"measurement": "Activity", "setting": "HT-29 [4]", "value": 74.6, "unit": "%"}, {"measurement": "Activity", "setting": "HT-29 [5]", "value": 78.6, "unit": "%"}, {"measurement": "Activity", "setting": "HT-29 [6]", "value": 71.4, "unit": "%"}, {"measurement": "viability at 100 µM", "setting": "HT-29 [7]", "value": 67.4, "unit": "%"}, {"measurement": "Activity", "setting": "HT-29 [8]", "value": 48.1, "unit": "%"}, {"measurement": "viability at 100 µM", "setting": "HT-29 [9]", "value": 81.3, "unit": "%"}, {"measurement": "inhibition", "setting": "[10]", "value": "Active"}, {"measurement": "Ki", "setting": "Carbonic anhydrase 12", "value": 0.727, "unit": "µM"}, {"measurement": "Kd", "setting": "[11]", "value": 875, "unit": "µM"}, {"measurement": "inhibition", "setting": "Carbonic anhydrase 9 [12]", "value": "Active"}, {"measurement": "inhibition", "setting": "Carbonic anhydrase 9 [13]", "value": "Active"}, {"measurement": "inhibition", "setting": "Carbonic anhydrase 9 [14]", "value": "Active"}, {"measurement": "inhibition", "setting": "Carbonic anhydrase 9 [15]", "value": "Active"}, {"measurement": "inhibition", "setting": "Carbonic anhydrase 9 [16]", "value": "Active"}, {"measurement": "inhibition", "setting": "Carbonic anhydrase 9 [17]", "value": "Active"}, {"measurement": "inhibition", "setting": "Carbonic anhydrase 9 [18]", "value": "Active"}]}, {"smiles": "O=C(CCCCC1CCSS1)NCCS(=O)(=O)O", "note": "(centres undefined)", "values": [{"measurement": "Activity", "setting": "[1]", "value": "Dose-dependent effect"}, {"measurement": "inhibition at 100 µM", "setting": "Astrocyte", "value": 75, "unit": "%"}, {"measurement": "Activity", "setting": "Rattus norvegicus", "value": "Active"}]}]}
